Data on one compound can be found in PMC4062594 (Nature chemical biology, 2014).

Changes are numbered by the printed parent chain. Entries after “also recorded” stand apart in the source; their conditions may differ.

One assay has as its target T1, PTP1B1-405 (Homo sapiens, UniProt P18031).
T1 sequence (P18031 1-405): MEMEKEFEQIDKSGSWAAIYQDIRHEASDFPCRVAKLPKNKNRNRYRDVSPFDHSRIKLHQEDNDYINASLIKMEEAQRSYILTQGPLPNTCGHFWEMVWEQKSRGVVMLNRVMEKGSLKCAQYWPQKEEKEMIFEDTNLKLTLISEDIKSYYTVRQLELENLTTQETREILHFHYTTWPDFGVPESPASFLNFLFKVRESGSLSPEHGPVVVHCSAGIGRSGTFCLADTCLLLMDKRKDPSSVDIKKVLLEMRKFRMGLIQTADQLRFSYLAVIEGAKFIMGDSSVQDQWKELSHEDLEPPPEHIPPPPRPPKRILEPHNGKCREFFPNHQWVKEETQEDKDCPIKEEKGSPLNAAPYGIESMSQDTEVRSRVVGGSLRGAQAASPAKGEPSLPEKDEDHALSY
Kind of assay: Direct binding assay with [3H]-MSI-1436.

The next assay concerns the target T2, PTP1B1-405 L192A/S372P (Homo sapiens, UniProt P18031, L192A/S372P).
T2 sequence (P18031 1-405 L192A/S372P): T1 sequence (P18031 1-405) with L192A, S372P
Put plainly: PTP assay, double point mutant. The class given is biochemical. An outline of the steps: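 Continuous fluorescence PTP assay with 10 nM purified PTP1B and 10 μM DiFMUP substrate. Emission at 450 nm was monitored for 20 minutes.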

As usually defined, the Hill coefficient is a measure of the steepness of the concentration-response curve. `CC(C)[C@@H](CC[C@@H](C)[C@H]1CC[C@H]2[C@@H]3[C@H](O)C[C@H]4C[C@@H](NCCCNCCCCNCCCN)CC[C@]4(C)[C@H]3CC[C@]12C)OS(=O)(=O)O` [MSI-1436, Trodusquemine]: the Hill coefficient at PTP1B1-405 (Hill plot) worked out at 1.3. This compound also showed a stoichiometry at PTP1B1-405 (scintillation counting) of 2 mol/mol. The “inhibition by MSI-1436” value on PTP1B1-405 L192A/S372P is on record as “complete loss of inhibition; also recorded: insensitive to MSI-1436”.
